The results in this text go back to ChEMBL document CHEMBL5335799, “Design, Synthesis, and Evaluation of Inhibitors of Hedgehog Acyltransferase” (J Med Chem, 2024).

The target of data set [1] is T1, Protein-cysteine N-palmitoyltransferase HHAT (Homo sapiens, UniProt Q5VTY9). In words: Inhibition of human recombinant HHAT using SHH-FAM peptide as substrate at 50 uM for 30 mins by acylation coupled lipophilic induction of polarization (acyl-cLIP) assay relative to control. An outline of the steps: (§1)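 DDM-solubilized recombinant HHAT mixed with SHH N-terminal FAM peptide and inhibitor or DMSO in MES buffer pH 6.5 with DTT, TCEP and BSA. Reaction started with palmitoyl-CoA; fluorescence anisotropy followed over 30 min in quadruplicate wells. Initial rates from linear regression were normalized to DMSO and no-enzyme controls.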

Data set [2] can be described thus: Permeability of compound at pH 7.4 by PAMPA assay. The format is ADME. The method, boiled down:
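Passive diffusion across an artificial membrane of 2% phosphatidylcholine in dodecane. Test compound at 10 μM was incubated 16 h at 30 °C, with donor pH 5, 6.5 or 7.4.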

In data set [3] the target is T1, Protein-cysteine N-palmitoyltransferase HHAT. The data set is described as follows: Inhibition of human recombinant HHAT using SHH-FAM peptide as substrate at 25 uM for 30 mins by acylation coupled lipophilic induction of polarization (acyl-cLIP) assay relative to control. The method, boiled down: as §1
Data set [4] can be described thus: Apparent permeability across apical to basolateral side in human Caco-2 cells at 10 uM pH 7.4 measured after 2 hrs by LC-MS/MS analysis. The class given is ADME, cell-based. Particulars: caco-2, pH 7.4, 2 h. The method, boiled down:
(§2)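 Caco-2 cells grown in DMEM with 10% FBS, penicillin and streptomycin for 10 days, then plated; monolayer confluency checked by TEER. Compound at 10 μM (1% DMSO) in HBSS pH 7.4 added to apical or basal wells and incubated 2 h at 37 °C. Lucifer yellow used to confirm membrane integrity afterwards. Both chambers quantified by LC-MS/MS against a matrix-matched standard curve.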
On the technique in general: Caco-2 monolayers are a common model of the intestinal barrier.

Data set [5] can be described thus: Apparent permeability across basolateral to apical side in human Caco-2 cells at 10 uM pH 7.4 measured after 2 hrs by LC-MS/MS analysis. The format is ADME, cell-based. Particulars: caco-2, pH 7.4, 2 h. An outline of the steps:
as §2

The target of data set [6] is T1, Protein-cysteine N-palmitoyltransferase HHAT. The data set is described as follows: Inhibition of human recombinant HHAT using SHH-FAM peptide as substrate for 30 mins by acylation coupled lipophilic induction of polarization (acyl-cLIP) assay. An outline of the steps:
as §1

Data set [7] in a line: Cytotoxicity against human SHH+ HEK293a cells assessed as cell viability at 25 uM measured after 72 hrs by MTS assay relative to control. The class given is toxicity, cell-based, HEK293-A. Particulars: read-out: Activity. Background: Formazan colour is commonly taken as a measure of viable cells.
The nature of data set [8]: Cytotoxicity against human SHH+ HEK293a cells assessed as cell viability at 12.5 uM measured after 72 hrs by MTS assay relative to control. The format is toxicity, cell-based, HEK293-A. Particulars: read-out: Activity.
Data set [9] in a line: Cytotoxicity against human SHH+ HEK293a cells assessed as cell viability measured after 72 hrs by MTS assay. The format is toxicity, cell-based, HEK293-A. The method, boiled down:
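HEK293a SHH+ cells seeded at 5000/well and cultured 24 h. They were then exposed 72 h to vehicle, puromycin (2 μg/mL) or compound (0.14–100 μM final) in DMEM with 10% FBS. MTS/PMS added for 3 h at 37 °C and absorbance read at 490 nm. Signal normalized to vehicle and puromycin; CC50 from a variable-slope sigmoidal fit.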

Data set [10] concerns the target T1, Protein-cysteine N-palmitoyltransferase HHAT. In words: Inhibition of HHAT in human HEK293a SHH+ cells incubated with compound for 24 hrs followed by transferred into SHH-Light2 cells cellular incubated for 48 hrs by Renilla/Firefly luciferase reporter assay. The format is cell-based, HEK293-A. The method, boiled down:
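HEK293a SHH+ cells (120,000/well) were given compound (0.041–30 μM final) or 0.2% DMSO for 24 h. Conditioned medium was cleared at 1000g and added to SHH-Light2 cells (NIH3T3-derived, Gli-Firefly plus constitutive Renilla) in triplicate wells for 48 h.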

T1 sequence (Q5VTY9 whole entry): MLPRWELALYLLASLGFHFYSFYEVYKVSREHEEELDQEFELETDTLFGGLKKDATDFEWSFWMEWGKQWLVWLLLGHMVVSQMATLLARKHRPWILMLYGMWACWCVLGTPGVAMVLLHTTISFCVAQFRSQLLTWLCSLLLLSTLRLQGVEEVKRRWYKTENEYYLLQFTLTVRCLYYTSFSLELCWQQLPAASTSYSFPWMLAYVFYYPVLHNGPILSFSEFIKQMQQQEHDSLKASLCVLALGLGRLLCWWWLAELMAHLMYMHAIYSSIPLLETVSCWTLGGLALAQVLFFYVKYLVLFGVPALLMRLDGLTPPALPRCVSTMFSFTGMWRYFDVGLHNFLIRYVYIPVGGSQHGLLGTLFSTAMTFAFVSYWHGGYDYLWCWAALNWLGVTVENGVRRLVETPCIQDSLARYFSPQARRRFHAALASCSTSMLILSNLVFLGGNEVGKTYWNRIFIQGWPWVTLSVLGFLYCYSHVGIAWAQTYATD

In general, inhibition refers to the change of the read-out against control, counted positive when it falls. Take `c1ccc(C2NCCc3sccc32)cc1` (stereo not drawn): in data set [1], the inhibition is 16%. `CCC(C)CNCC(=O)N1CCc2sccc2C1c1cccc(C)c1` (stereo not drawn): the permeability entry in data set [2] was “Impermeable”. With `CC(=O)N1CCc2ccccc2C1c1ccccc1` (stereo not drawn), the permeability entry in data set [2] is given as “Permeable”. Turning to `CC(=O)N1CCc2sccc2[C@@H]1c1cccc(C)n1`, in [1], the inhibition amounted to 56%. For `N[C@@H](Cc1ccccc1)C(=O)N1CCc2sccc2C1c1ccccc1` (stereo partly drawn), the inhibition worked out at 6% in [1] and 3% in [3]. Take `C=CCNCC(=O)N1CCc2sccc2C1COc1ccc(Cl)cc1` (stereo not drawn): the permeability result in [2], in data set [4] and in data set [5] was “Permeable” each time. On to `CCC(C)CNCC(=O)N1CCc2ccccc2C1c1ccccc1` (stereo not drawn), for which the permeability result in data set [2] was “Permeable”. In the case of `COc1ccccc1C1c2ccsc2CCN1C(C)=O` (stereo not drawn), the inhibition in data set [1] was found to be 91%. A word on the IC50: it is the concentration that gives 50% inhibition. A word on the CC50: it is the concentration that lowers cell viability or growth by half. In the case of `Cc1cccc(C2c3ccsc3CCN2C(=O)NCCCC(C)C)n1` (stereo not drawn), the inhibition in data set [1] is 53%; in data set [3] it was 31%. The IC50 in data set [6] worked out at 42.3 µM. For the same compound, the viability at 72 h, 25 µM in [7] is 22%. Moreover, in data set [8], the viability at 72 h, 12.5 µM amounted to 32%. Further, in data set [9], the half-maximal cytotoxic concentration (CC50) at 72 h was 6.1 µM. Consider `CC(=O)N1CCc2sccc2C1c1ccccc1` (stereo not drawn), for which the permeability result in [2] is reported as “Permeable”. Regarding `CCC(C)CNCC(=O)N1CCc2sccc2C1c1cccc(C)n1` (racemic), the permeability entry in data set [2], in [4] and in [5] was “Permeable” in each case. Usually EC50 stands for the concentration that produces a half-maximal response. With `Cc1cccc([C@@H]2c3ccsc3CCN2C(=O)CNCC(C)C)n1`, the EC50 in data set [10] is greater than 30 µM.

On to `CCC(C)CNCC(=O)N1CCc2sccc2C1c1ccccc1O` (stereo not drawn), for which the IC50 in [6] is 4.79 µM.
